Test [1] relates to Caco-2. In words: Growth inhibition of human Caco2 cells at 10 uM after 48 hrs by MTT assay relative to control. The format is functional. Particulars: Caco-2, 48 h, read-out: GI. The gist of the method: (§1)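 Single-concentration primary screen at 10 μM by MTT assay. Cells were NCI-sourced cancer lines grown in appropriate medium at 37 °C, 95% humidity, 5% CO2. Growth inhibition is expressed relative to control.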
(Tetrazolium assays rely on reduction of a dye to a coloured formazan, in cell work by metabolically active cells.)

Test [2] concerns HL-60. In words: Growth inhibition of human HL60 cells at 10 uM after 48 hrs by MTT assay relative to control. The format is functional. Particulars: HL-60, 48 h, read-out: GI. A digest of the protocol: as §1
In test [3] the test system is MCF7. As to the kind of experiment: Growth inhibition of human MCF7 cells at 10 uM after 48 hrs by MTT assay relative to control. Conditions: MCF7, 48 h, read-out: GI. The format is functional. A digest of the protocol:
as §1

Test [4] has as its target CDK2/Cyclin A2 (Homo sapiens) (UniProt P24941+P20248). As to the kind of experiment: Inhibition of CDK2/cyclin A (unknown origin) at 0.5 uM using histone H1 as substrate after 30 mins in presence of [33P]-gamma-ATP by filter binding assay relative to control. The format is protein-complex assay.
Test [5] has as its system PC-3. In words: Growth inhibition of human PC3 cells at 10 uM after 48 hrs by MTT assay relative to control. The format is functional. Particulars: PC-3, 48 h, read-out: GI. A digest of the protocol:
as §1

Test [6] relates to MIA PaCa-2. As to the kind of experiment: Growth inhibition of human MIAPaCa2 cells at 10 uM after 48 hrs by MTT assay relative to control. The format is functional. Particulars: MIA PaCa-2, 48 h, read-out: GI. The gist of the method:
as §1

Test [7] concerns the target CDK9/cyclin T1 (Homo sapiens) (UniProt O60563+P50750). In words: Inhibition of CDK9/cyclin T1 (unknown origin) at 0.5 uM using YSPTSPSYSPTSPSYSPTSPKKK as substrate after 30 mins in presence of [33P]-gamma-ATP by filter binding assay relative to control. The format is protein-complex assay.
Test [8] concerns PC-3. As to the kind of experiment: Growth inhibition of human PC3 cells after 48 hrs by MTT assay. The format is functional. Particulars: PC-3, 48 h. The gist of the method:
(§2)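 Cancer cell lines sourced from the National Cancer Institute (USA). Cells kept in appropriate growth medium at 37 °C, 95% humidity, 5% CO2. Antiproliferation read by tetrazolium (MTT) assay. GI50 values were determined only for compounds selected after an initial single-concentration screen.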

In test [9] the test system is MIA PaCa-2. As to the kind of experiment: Growth inhibition of human MIAPaCa2 cells after 48 hrs by MTT assay. Particulars: MIA PaCa-2, 48 h. The format is functional. The gist of the method: as §2
Test [10] relates to HL-60. In words: Growth inhibition of human HL60 cells after 48 hrs by MTT assay. The format is functional. Particulars: HL-60, 48 h. A digest of the protocol:
as §2

Test [11] concerns MCF7. In words: Growth inhibition of human MCF7 cells after 48 hrs by MTT assay. The format is functional. Particulars: MCF7, 48 h. A digest of the protocol: as §2
For test [12], the system named is Caco-2. As to the kind of experiment: Growth inhibition of human Caco2 cells after 48 hrs by MTT assay. The format is functional. Particulars: Caco-2, 48 h. The gist of the method:
as §2

Broadly, the inhibition is the change of the read-out against control, counted positive when it falls. One may read the GI50 as the concentration at which growth is held to half of that of the control.

Regarding `Cc1cc(=O)c2c(O)c(CN3CCCC3CO)c(O)c([C@H]3CCN(C)C[C@H]3O)c2o1` (stereo not given in full), the inhibition of growth at 10 µM with Caco-2 [1] was determined as 19%; in the test with HL-60 [2], 33%; in the test with MCF7 [3], 22%; in the test with PC-3 [5], 15%; in the test with MIA PaCa-2 [6], 13%. In addition, the inhibition in test [4] was 0%; in [7] it was 5%.
Turning to `Cc1cc(=O)c2c(O)cc(OCc3ccc([N+](=O)[O-])cc3)c([C@H]3CCN(C)C[C@H]3O)c2o1`, the inhibition of growth at 10 µM was found to be 14% with Caco-2 [1]; 14% with HL-60 [2]; 39% in the test with MCF7 [3]; 23% with PC-3 [5]; 12% in the test with MIA PaCa-2 [6]. Further, the inhibition in [4] came out at 0%; in test [7], 5%.
With `Cc1cc(=O)c2c(O)cc(OCc3ccc(Br)cc3)c([C@H]3CCN(C)C[C@H]3O)c2o1`, the inhibition of growth at 10 µM in the test with Caco-2 [1] came to 13%; in the test on HL-60 [2], 27%; in the test with MCF7 [3], 14%; with PC-3 [5] it was 17%; with MIA PaCa-2 [6], 13%. Also, the inhibition in [4] and in test [7] was 0% in each case.
Consider `COc1ccc(COc2cc(O)c3c(=O)cc(C)oc3c2[C@H]2CCN(C)C[C@H]2O)cc1`, for which the inhibition of growth at 10 µM in the test with Caco-2 [1] was 8%; with HL-60 [2], 23%; with MCF7 [3], 16%; with PC-3 [5] it was 35%; with MIA PaCa-2 [6], 15%. The inhibition in test [4] was 10%; in [7], 0%.
`Cc1cc(=O)c2c(O)c(CN3CCN(C)CC3)c(O)c([C@H]3CCN(C)C[C@H]3O)c2o1`: the inhibition of growth at 10 µM in the test with Caco-2 [1] was 30%; in the test on HL-60 [2] it was 15%; in the test on MCF7 [3], 10%; in the test with PC-3 [5] it was 0%; with MIA PaCa-2 [6], 6%. Besides, the inhibition in [4] was 0%; in [7], 2%.
Regarding `Cc1oc2c([C@H]3CCN(C)C[C@H]3O)c(O)cc(O)c2c(=O)c1C(O)c1ccc(F)cc1` (stereo not given in full), the inhibition of growth at 10 µM was 11% in the test on Caco-2 [1]; 30% in the test with HL-60 [2]; 9% in the test on MCF7 [3]; 0% in the test with PC-3 [5]; 17% in the test on MIA PaCa-2 [6]. Further, the inhibition in test [4] and in test [7] was 13% each time.
Consider `Cc1cc(=O)c2c(O)cc(O)c([C@H]3CCN(C)C[C@H]3O)c2o1` [ROHITUKINE], for which the inhibition of growth at 10 µM in the test on Caco-2 [1] is 12%; in the test on HL-60 [2], 83%; in the test on MCF7 [3], 15%; in the test with PC-3 [5], 33%; in the test with MIA PaCa-2 [6] it was 2%. The concentration for 50% growth inhibition (GI50) with PC-3 [8] turned out to be 19 µM; in the test with MIA PaCa-2 [9] it was 19 µM; with HL-60 [10] it was 10 µM; in the test with MCF7 [11], 28 µM; in the test on Caco-2 [12], 25 µM.
As for `Cc1oc2c([C@H]3CCN(C)C[C@H]3O)c(O)cc(O)c2c(=O)c1C(O)c1cccc(Cl)c1` (stereo not given in full), the inhibition of growth at 10 µM stood at 4% in the test with Caco-2 [1]; 22% in the test with HL-60 [2]; 5% in the test with MCF7 [3]; 31% in the test with PC-3 [5]; 2% in the test with MIA PaCa-2 [6]. The inhibition amounted to 0% in [4] and 4% in [7].
Take `Cc1cc(=O)c2c(O)c(CN3CCCC3C(=O)O)c(O)c([C@H]3CCN(C)C[C@H]3O)c2o1` (stereo not given in full): the inhibition of growth at 10 µM with Caco-2 [1] stood at 30%; in the test with HL-60 [2], 16%; in the test on MCF7 [3], 21%; with PC-3 [5] it was 0%; in the test on MIA PaCa-2 [6] it was 10%. The figures for the inhibition in test [4] and in test [7] were 17% and 0%, respectively.
In the case of `Cc1cc(=O)c2c(O)c(CN(C)CC(=O)O)c(O)c([C@H]3CCN(C)C[C@H]3O)c2o1`, the inhibition of growth at 10 µM in the test on Caco-2 [1] is 18%; in the test on HL-60 [2], 23%; in the test with MCF7 [3], 27%; in the test with PC-3 [5], 20%; in the test on MIA PaCa-2 [6] it was 16%. In addition, the inhibition in test [4] and in [7] was 0% in each case.
`Cc1oc2c([C@H]3CCN(C)C[C@H]3O)c(O)cc(O)c2c(=O)c1C(O)c1ccccc1Br` (stereo not given in full): the inhibition of growth at 10 µM was determined as 7% with Caco-2 [1]; 52% in the test on HL-60 [2]; 21% in the test on MCF7 [3]; 45% in the test with PC-3 [5]; 10% with MIA PaCa-2 [6]. For the same compound, the inhibition in test [4] was determined as 0%; in test [7], 29%.
For the compound `Cc1oc2c([C@H]3CCN(C)C[C@H]3O)c(O)cc(O)c2c(=O)c1C(O)c1ccc(F)c(Br)c1` (stereo not given in full), the inhibition of growth at 10 µM with Caco-2 [1] was 6%; in the test on HL-60 [2] it was 25%; in the test with MCF7 [3], 14%; in the test on PC-3 [5], 72%; with MIA PaCa-2 [6], 9%. Besides, the inhibition in test [4] and in test [7] was 2% throughout.
With `Cc1cc(=O)c2c(O)cc(OCc3ccccc3Br)c([C@H]3CCN(C)C[C@H]3O)c2o1`, the inhibition of growth at 10 µM with Caco-2 [1] stood at 35%; with HL-60 [2], 3%; in the test on MCF7 [3], 45%; in the test on PC-3 [5], 32%; in the test on MIA PaCa-2 [6], 30%. Also, the inhibition is 6% in test [4] and 0% in test [7].
Consider `Cc1cc(=O)c2c(O)cc(OCc3ccccc3)c([C@H]3CCN(C)C[C@H]3O)c2o1`, for which the inhibition of growth at 10 µM is 18% in the test with Caco-2 [1]; 24% with HL-60 [2]; 1% with MCF7 [3]; 41% in the test with PC-3 [5]; 14% in the test on MIA PaCa-2 [6]. The inhibition in test [4] was 10%; in [7], 0%.
`Cc1cc(=O)c2c(O)c(CN3CCCC3)c(O)c([C@H]3CCN(C)C[C@H]3O)c2o1`: the inhibition of growth at 10 µM worked out at 22% in the test with Caco-2 [1]; 38% in the test with HL-60 [2]; 12% with MCF7 [3]; 10% in the test with PC-3 [5]; 28% in the test with MIA PaCa-2 [6]. The inhibition in [4] is 7%; in test [7] it was 5%.
As to `Cc1cc(=O)c2c(O)cc(O)c([C@H]3CCN(C)C[C@H]3OC(=O)c3ccco3)c2o1`, the inhibition of growth at 10 µM with Caco-2 [1] stood at 33%; in the test on HL-60 [2], 22%; with MCF7 [3] it was 20%; in the test on PC-3 [5] it was 23%; in the test with MIA PaCa-2 [6] it was 13%. Moreover, the inhibition in test [4] worked out at 10%; in test [7], 0%.

These data come from ChEMBL document CHEMBL4043283, “Discovery and Preclinical Development of IIIM-290, an Orally Active Potent Cyclin-Dependent Kinase Inhibitor” (J Med Chem, 2018).
